Measured values from ChEMBL document CHEMBL3632558, “Synthesis, antimycobacterial and antibacterial activity of l-[(1R,2S)-2-fluorocyclopropyl]naphthyridone derivatives containing an oxime-functionalized pyrrolidine moiety” (2015).
Values after ≈ are worked out from the molar mass of the structure shown.

What was measured:
Type in all cases: functional
Enterococcus faecium [1] = assay: Antibacterial activity against Enterococcus faecium 14-5 after 18 to 24 hrs
How it was run: (§1)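 MIC by standard NCCLS reference procedure (M100-S11); lowest concentration of compound inhibiting visible bacterial growth after incubation at 35 °C for 18–24 h, read as complete inhibition of growth. Ciprofloxacin, levofloxacin and moxifloxacin run alongside as reference agents.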

Escherichia coli [2] = assay: Antibacterial activity against Escherichia coli 14-2 after 18 to 24 hrs; how it was run: as §1
[3] = system: Staphylococcus epidermidis; assay: Antibacterial activity against methicillin-resistant Staphylococcus epidermidis 14-22 after 18 to 24 hrs
Escherichia coli [4] = assay: Antibacterial activity against Escherichia coli 14-1 after 18 to 24 hrs; how it was run: as §1
Pseudomonas aeruginosa [5] = assay: Antibacterial activity against Pseudomonas aeruginosa 14-19 after 18 to 24 hrs; how it was run: as §1
[6] = system: Staphylococcus epidermidis; assay: Antibacterial activity against methicillin-resistant Staphylococcus epidermidis 14-39 after 18 to 24 hrs
Enterococcus faecium [7] = assay: Antibacterial activity against Enterococcus faecium 14-6 after 18 to 24 hrs; how it was run: as §1
Staphylococcus aureus [8] = assay: Antibacterial activity against methicillin-sensitive Staphylococcus aureus 14-2 after 18 to 24 hrs; how it was run: as §1
[9] = system: Staphylococcus epidermidis; assay: Antibacterial activity against methicillin-resistant Staphylococcus epidermidis 14-37 after 18 to 24 hrs
Enterococcus faecium [10] = assay: Antibacterial activity against Enterococcus faecium 14-2 after 18 to 24 hrs; how it was run: as §1
Staphylococcus aureus [11] = assay: Antibacterial activity against methicillin-resistant Staphylococcus aureus 14-4 after 18 to 24 hrs
Pseudomonas aeruginosa [12] = assay: Antibacterial activity against Pseudomonas aeruginosa 14-15 after 18 to 24 hrs; how it was run: as §1
[13] = system: Staphylococcus epidermidis; assay: Antibacterial activity against methicillin-resistant Staphylococcus epidermidis 14-21 after 18 to 24 hrs
Klebsiella pneumoniae [14] = assay: Antibacterial activity against Klebsiella pneumoniae 14-4 after 18 to 24 hrs; how it was run: as §1
Klebsiella pneumoniae [15] = assay: Antibacterial activity against ESBL-positive Klebsiella pneumoniae 14-18 after 18 to 24 hrs; how it was run: as §1
Staphylococcus aureus [16] = assay: Antibacterial activity against methicillin-sensitive Staphylococcus aureus 14-3 after 18 to 24 hrs; how it was run: as §1
Staphylococcus aureus [17] = assay: Antibacterial activity against Staphylococcus aureus CMCC 26003 after 18 to 24 hrs; how it was run: as §1
[18] = system: Mycobacterium tuberculosis; assay: Antimycobacterial activity against Mycobacterium tuberculosis H37Rv ATCC 27294 by alamar blue assay
How it was run: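 Microplate Alamar Blue Assay; MIC is the lowest concentration giving ≥90% reduction in fluorescence relative to the mean of replicate bacterium-only controls. MDR strain 6133 is resistant to isoniazid and rifampicin.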

Klebsiella pneumoniae [19] = assay: Antibacterial activity against Klebsiella pneumoniae 14-3 after 18 to 24 hrs; how it was run: as §1
Klebsiella pneumoniae [20] = assay: Antibacterial activity against ESBL-positive Klebsiella pneumoniae 14-19 after 18 to 24 hrs; how it was run: as §1
Staphylococcus aureus [21] = assay: Antibacterial activity against methicillin-sensitive Staphylococcus aureus 14-4 after 18 to 24 hrs; how it was run: as §1
Pseudomonas aeruginosa [22] = assay: Antibacterial activity against Pseudomonas aeruginosa 14-9 after 18 to 24 hrs; how it was run: as §1
Pseudomonas aeruginosa [23] = assay: Antibacterial activity against Pseudomonas aeruginosa 14-14 after 18 to 24 hrs; how it was run: as §1
Escherichia coli [24] = assay: Antibacterial activity against ESBL-positive Escherichia coli 14-1 after 18 to 24 hrs; how it was run: as §1
[25] = system: Staphylococcus epidermidis; assay: Antibacterial activity against methicillin-sensitive Staphylococcus epidermidis 14-2 after 18 to 24 hrs; how it was run: as §1
Enterococcus faecium [26] = assay: Antibacterial activity against Enterococcus faecium 14-1 after 18 to 24 hrs; how it was run: as §1
Escherichia coli [27] = assay: Antibacterial activity against Escherichia coli ATCC 25922 after 18 to 24 hrs; how it was run: as §1
Staphylococcus aureus [28] = assay: Antibacterial activity against methicillin-resistant Staphylococcus aureus 14-5 after 18 to 24 hrs
Staphylococcus aureus [29] = assay: Antibacterial activity against methicillin-sensitive Staphylococcus aureus 14-1 after 18 to 24 hrs; how it was run: as §1
Escherichia coli [30] = assay: Antibacterial activity against ESBL-positive Escherichia coli 14-2 after 18 to 24 hrs; how it was run: as §1
Enterococcus faecalis [31] = assay: Antibacterial activity against Enterococcus faecalis 14-1 after 18 to 24 hrs; how it was run: as §1
Pseudomonas aeruginosa [32] = assay: Antibacterial activity against Pseudomonas aeruginosa ATCC 27853 after 18 to 24 hrs; how it was run: as §1
Klebsiella pneumoniae [33] = assay: Antibacterial activity against Klebsiella pneumoniae 14-1 after 18 to 24 hrs; how it was run: as §1
Klebsiella pneumoniae [34] = assay: Antibacterial activity against Klebsiella pneumoniae 14-2 after 18 to 24 hrs; how it was run: as §1
Pseudomonas aeruginosa [35] = assay: Antibacterial activity against Pseudomonas aeruginosa 14-16 after 18 to 24 hrs; how it was run: as §1
Klebsiella pneumoniae [36] = assay: Antibacterial activity against ESBL-positive Klebsiella pneumoniae 14-17 after 18 to 24 hrs; how it was run: as §1
Streptococcus pneumoniae = assay: Antibacterial activity against Streptococcus pneumoniae ATCC 19615 after 18 to 24 hrs; how it was run: as §1
Enterococcus faecalis [37] = assay: Antibacterial activity against Enterococcus faecalis 14-2 after 18 to 24 hrs; how it was run: as §1

Row | Compound | MIC (Enterococcus faecium [1]) [µg/mL] | MIC (Escherichia coli [2]) [µg/mL] | MIC [3] [µg/mL] | MIC (Escherichia coli [4]) [µg/mL] | MIC (Pseudomonas aeruginosa [5]) [µg/mL] | MIC [6] [µg/mL] | MIC (Enterococcus faecium [7]) [µg/mL] | MIC (Staphylococcus aureus [8]) [µg/mL] | MIC [9] [µg/mL] | MIC (Enterococcus faecium [10]) [µg/mL] | MIC (Staphylococcus aureus [11]) [µg/mL] | MIC (Pseudomonas aeruginosa [12]) [µg/mL] | MIC [13] [µg/mL] | MIC (Klebsiella pneumoniae [14]) [µg/mL] | MIC (Klebsiella pneumoniae [15]) [µg/mL] | MIC (Staphylococcus aureus [16]) [µg/mL] | MIC (Staphylococcus aureus [17]) [µg/mL] | MIC90 [18] [µg/mL] | MIC (Klebsiella pneumoniae [19]) [µg/mL] | MIC (Klebsiella pneumoniae [20]) [µg/mL] | other results
1 | COc1cccc(CO/N=C2\CN(c3nc4c(cc3F)c(=O)c(C(=O)O)cn4[C@@H]3C[C@@H]3F)CC2CN)c1OC (stereo partly specified) | 4 (≈ 7.36 µM) | 128 (≈ 235 µM) | 1 (≈ 1.84 µM) | 2 (≈ 3.68 µM) | 16 (≈ 29.4 µM) | 16 (≈ 29.4 µM) | 16 (≈ 29.4 µM) | < 0.008 | 16 (≈ 29.4 µM) | 1 (≈ 1.84 µM) | 16 (≈ 29.4 µM) | 16 (≈ 29.4 µM) | 2 (≈ 3.68 µM) | 128 (≈ 235 µM) | 16 (≈ 29.4 µM) | < 0.008 | < 0.008 | 0.376 (≈ 0.692 µM) | 64 (≈ 118 µM) | 128 (≈ 235 µM) | MIC (Staphylococcus aureus [21]): 0.015 µg/mL (≈ 0.0276 µM); MIC (Pseudomonas aeruginosa [22]): 8 µg/mL (≈ 14.7 µM); MIC (Pseudomonas aeruginosa [23]): 16 µg/mL (≈ 29.4 µM); MIC (Escherichia coli [24]): 32 µg/mL (≈ 58.9 µM); MIC [25]: 32 µg/mL (≈ 58.9 µM); MIC (Enterococcus faecium [26]): 1 µg/mL (≈ 1.84 µM); MIC (Escherichia coli [27]): 0.03 µg/mL (≈ 0.0552 µM); MIC (Staphylococcus aureus [28]): 2 µg/mL (≈ 3.68 µM); MIC (Staphylococcus aureus [29]): 4 µg/mL (≈ 7.36 µM); MIC (Escherichia coli [30]): 128 µg/mL (≈ 235 µM); MIC (Enterococcus faecalis [31]): 64 µg/mL (≈ 118 µM); MIC (Pseudomonas aeruginosa [32]): 2 µg/mL (≈ 3.68 µM); MIC (Klebsiella pneumoniae [33]): 128 µg/mL (≈ 235 µM); MIC (Klebsiella pneumoniae [34]): 128 µg/mL (≈ 235 µM); MIC (Pseudomonas aeruginosa [35]): 16 µg/mL (≈ 29.4 µM); MIC (Klebsiella pneumoniae [36]): 128 µg/mL (≈ 235 µM); MIC (Streptococcus pneumoniae): 0.03 µg/mL (≈ 0.0552 µM); MIC (Enterococcus faecalis [37]): 0.015 µg/mL (≈ 0.0276 µM)
2 | COc1cc(CO/N=C2\CN(c3nc4c(cc3F)c(=O)c(C(=O)O)cn4[C@@H]3C[C@@H]3F)CC2CN)cc(OC)c1 (stereo partly specified) | 8 (≈ 14.7 µM) | > 128 | 4 (≈ 7.36 µM) | > 128 | 16 (≈ 29.4 µM) | 16 (≈ 29.4 µM) | 16 (≈ 29.4 µM) | < 0.008 | 16 (≈ 29.4 µM) | 4 (≈ 7.36 µM) | 16 (≈ 29.4 µM) | 32 (≈ 58.9 µM) | 4 (≈ 7.36 µM) | > 128 | 16 (≈ 29.4 µM) | 0.015 (≈ 0.0276 µM) | < 0.008 | 0.375 (≈ 0.69 µM) | 64 (≈ 118 µM) | 128 (≈ 235 µM) | MIC (Staphylococcus aureus [21]): 0.015 µg/mL (≈ 0.0276 µM); MIC (Pseudomonas aeruginosa [22]): 32 µg/mL (≈ 58.9 µM); MIC (Pseudomonas aeruginosa [23]): 32 µg/mL (≈ 58.9 µM); MIC (Escherichia coli [24]): 4 µg/mL (≈ 7.36 µM); MIC [25]: 16 µg/mL (≈ 29.4 µM); MIC (Enterococcus faecium [26]): 2 µg/mL (≈ 3.68 µM); MIC (Escherichia coli [27]): 2 µg/mL (≈ 3.68 µM); MIC (Staphylococcus aureus [28]): 8 µg/mL (≈ 14.7 µM); MIC (Staphylococcus aureus [29]): 4 µg/mL (≈ 7.36 µM); MIC (Escherichia coli [30]): > 128 µg/mL; MIC (Enterococcus faecalis [31]): 16 µg/mL (≈ 29.4 µM); MIC (Pseudomonas aeruginosa [32]): 8 µg/mL (≈ 14.7 µM); MIC (Klebsiella pneumoniae [33]): 128 µg/mL (≈ 235 µM); MIC (Klebsiella pneumoniae [34]): > 128 µg/mL; MIC (Pseudomonas aeruginosa [35]): 32 µg/mL (≈ 58.9 µM); MIC (Klebsiella pneumoniae [36]): 16 µg/mL (≈ 29.4 µM); MIC (Streptococcus pneumoniae): 0.06 µg/mL (≈ 0.11 µM); MIC (Enterococcus faecalis [37]): 1 µg/mL (≈ 1.84 µM)
